Legend:
Format in all cases: functional
[1] = test system: KM12; experiment: Cytotoxicity against human KM12 cells assessed as cell growth at 10^-5 M after 48 hrs by SRB assay; conditions: KM12, 48 h, read-out: Activity
[2] = test system: UO-31; experiment: Cytotoxicity against human UO31 cells assessed as cell growth at 10^-5 M after 48 hrs by SRB assay; conditions: UO-31, 48 h, read-out: Activity
[3] = test system: MDA-MB-435; experiment: Growth inhibition of human MDA-MB-435 cells after 48 hrs by SRB assay; conditions: MDA-MB-435, 48 h
Summary of the method: (§1)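 Adherent NCI-60 lines grown in RPMI 1640 with 5% FBS, seeded at 5000–40,000 cells/well, and preincubated 24 h at 37 °C, 5% CO2. Compound, stocked in DMSO, given either once at 10^-5 M or at five 10-fold dilutions for 48 h. Cells fixed with cold TCA (final 10%), stained with 0.4% SRB, and read at 515 nm. GI50 taken as 50% reduction in net protein increase versus time-zero and control plates.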

[4] = test system: HCT-116; experiment: Cytotoxicity against human HCT116 cells assessed as cell growth at 10^-7 M after 48 hrs by SRB assay; conditions: HCT-116, 48 h, read-out: Activity
Summary of the method: (§2)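 NCI-60 five-dose screen. Cells were grown in RPMI 1640 with 5% FBS and seeded at 5000–40,000 cells/well according to doubling time. They were pre-incubated 24 h at 37 °C in 5% CO₂, and time-zero (Tz) plates were TCA-fixed at drug addition. Five 10-fold dilutions of DMSO stock were applied for 48 h. Read-out was SRB staining, 515 nm absorbance, with percent growth calculated versus Tz and untreated control.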

[5] = test system: HCT-15; experiment: Cytotoxicity against human HCT15 cells assessed as cell growth at 10^-7 M after 48 hrs by SRB assay; conditions: HCT-15, 48 h, read-out: Activity; summary of the method: as §2
[6] = test system: SF-268; experiment: Cytotoxicity against human SF268 cells assessed as cell growth at 10^-4 M after 48 hrs by SRB assay; conditions: SF-268, 48 h, read-out: Activity
[7] = test system: Malme-3M; experiment: Cytotoxicity against human MALME-3M cells assessed as cell growth at 10^-4 M after 48 hrs by SRB assay; conditions: read-out: Activity
[8] = Growth inhibition of human Hs 578T cells after 48 hrs by SRB assay; summary of the method: as §1
[9] = test system: OVCAR-4; experiment: Cytotoxicity against human OVCAR4 cells assessed as cell growth at 10^-7 M after 48 hrs by SRB assay; conditions: OVCAR-4, 48 h, read-out: Activity
[10] = test system: 786-0; experiment: Cytotoxicity against human 786-0 cells assessed as cell growth at 10^-7 M after 48 hrs by SRB assay; conditions: 786-0, 48 h, read-out: Activity
Summary of the method: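 NCI-60 screen: lines kept in RPMI 1640 with 5% FBS, seeded at 5000–40,000 cells/well by doubling time, preincubated 24 h at 37 °C in 5% CO2. Time-zero plates TCA-fixed at drug addition. DMSO stocks diluted in medium, 48 h exposure. Fixation in cold TCA (final 10% adherent, 16% suspension), 0.4% SRB stain, solubilised in 10 mM Tris base, A515. Percent growth computed against control and time-zero.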

[11] = test system: SN12C; experiment: Cytotoxicity against human SN12C cells assessed as cell growth at 10^-7 M after 48 hrs by SRB assay; conditions: read-out: Activity
[12] = test system: UACC-62; experiment: Cytotoxicity against human UACC62 cells assessed as cell growth at 10^-8 M after 48 hrs by SRB assay; conditions: UACC-62, 48 h, read-out: Activity
[13] = test system: OVCAR-5; experiment: Cytotoxicity against human OVCAR5 cells assessed as cell growth at 10^-8 M after 48 hrs by SRB assay; conditions: OVCAR-5, 48 h, read-out: Activity
[14] = test system: HL-60; experiment: Cytotoxicity against human HL60 cells assessed as cell growth at 10^-6 M after 48 hrs by SRB assay; conditions: HL-60, 48 h, read-out: Activity; summary of the method: as §2
[15] = test system: HOP-92; experiment: Cytotoxicity against human HOP92 cells assessed as cell growth at 10^-6 M after 48 hrs by SRB assay; conditions: HOP-92, 48 h, read-out: Activity
[16] = test system: LOX IMVI; experiment: Cytotoxicity against human LOXIMVI cells assessed as cell growth at 10^-6 M after 48 hrs by SRB assay; conditions: read-out: Activity
[17] = Growth inhibition of human […] cells after 48 hrs by SRB assay
Summary of the method: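 Leukemia suspension lines grown in RPMI 1640 with 5% FBS, seeded at 5000–40,000 cells/well, and preincubated 24 h at 37 °C, 5% CO2. Compound, stocked in DMSO, given either once at 10^-5 M or at five 10-fold dilutions for 48 h. Settled cells fixed with 80% TCA (final 16%), stained with SRB, and read at 515 nm. GI50 calculated against time-zero and control growth.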

[18] = test system: T47D; experiment: Cytotoxicity against human T47D cells assessed as cell growth at 10^-6 M after 48 hrs by SRB assay; conditions: read-out: Activity
[19] = test system: NCI-H23; experiment: Growth inhibition of human NCI-H23 cells after 48 hrs by SRB assay; conditions: NCI-H23, 48 h; summary of the method: as §1
[20] = test system: SK-MEL-5; experiment: Growth inhibition of human SK-MEL-5 cells after 48 hrs by SRB assay; conditions: SK-MEL-5, 48 h, read-out: LC50 (the source's name); summary of the method: as §1
[21] = test system: A549; experiment: Cytotoxicity against human A549 cells assessed as cell growth at 10^-4 M after 48 hrs by SRB assay; conditions: A549, 48 h, read-out: Activity
[22] = Cytotoxicity against human NCI-ADR-RES cells assessed as cell growth at 10^-4 M after 48 hrs by SRB assay; conditions: read-out: Activity
[23] = test system: NCI-H23; experiment: Growth inhibition of human NCI-H23 cells at 10^-8 M after 48 hrs by SRB assay; set-up: scale not given: the % may be the effect or the level left
[24] = test system: NCI-H23; experiment: Growth inhibition of human NCI-H23 cells at 10^-7 M after 48 hrs by SRB assay; set-up: scale not given: the % may be the effect or the level left
[25] = test system: NCI-H23; experiment: Growth inhibition of human NCI-H23 cells at 10^-6 M after 48 hrs by SRB assay; set-up: scale not given: the % may be the effect or the level left
[26] = test system: NCI-H23; experiment: Growth inhibition of human NCI-H23 cells at 10^-5 M after 48 hrs by SRB assay; set-up: scale not given: the % may be the effect or the level left
[27] = test system: NCI-H23; experiment: Growth inhibition of human NCI-H23 cells at 10^-4 M after 48 hrs by SRB assay; set-up: scale not given: the % may be the effect or the level left
[28] = test system: SK-MEL-5; experiment: Growth inhibition of human SK-MEL-5 cells at 10^-7 M after 48 hrs by SRB assay; set-up: scale not given: the % may be the effect or the level left
[29] = test system: SK-MEL-5; experiment: Growth inhibition of human SK-MEL-5 cells at 10^-6 M after 48 hrs by SRB assay; set-up: scale not given: the % may be the effect or the level left
[30] = test system: SK-MEL-5; experiment: Growth inhibition of human SK-MEL-5 cells at 10^-5 M after 48 hrs by SRB assay; set-up: scale not given: the % may be the effect or the level left
[31] = test system: SK-MEL-5; experiment: Growth inhibition of human SK-MEL-5 cells at 10^-4 M after 48 hrs by SRB assay; set-up: scale not given: the % may be the effect or the level left
[32] = test system: SK-MEL-5; experiment: Growth inhibition of human SK-MEL-5 cells at 10^-8 M after 48 hrs by SRB assay; set-up: scale not given: the % may be the effect or the level left

| Structure (SMILES) | growth at 10 µM [1] [%] | GI50 [3] [µM] | LC50 [3] [µM] | TGI [3] [µM] | growth at 0.1 µM [4] [%] | growth at 0.1 µM [5] [%] | growth at 100 µM [6] [%] | growth at 100 µM [7] [%] | GI50 [8] [µM] | LC50 (concentration killing 50% of starting cells) [8] [µM] | TGI [8] [µM] | growth at 0.1 µM [9] [%] | growth at 0.1 µM [10] [%] | growth at 0.1 µM [11] [%] | growth at 0.01 µM [12] [%] | growth at 0.01 µM [13] [%] | growth at 1 µM [14] [%] | growth at 1 µM [16] [%] | GI50 [17] [µM] | LC50 [17] [µM] | other results |
| --- | --- | --- | --- | --- | --- | --- | --- | --- | --- | --- | --- | --- | --- | --- | --- | --- | --- | --- | --- | --- | --- |
| COc1ccc(-c2nn3cc(-c4ccc(O)cc4O)nc3s2)cc1 | 21 | 2.61 | > 100 | 18.6 | 93 | 92 | -8 | -28 | 1.92 | > 100 | 9.27 | 88 | 99 | 93 | 98 | 92 | 74 | 82 | 2.08 | > 100 | growth at 10 µM [2]: -46%; growth at 1 µM [15]: 25%; TGI [17]: > 100 µM; growth at 1 µM [18]: 71% |
| COc1ccc(-c2nn3cc(-c4cccc(N)c4)nc3s2)cc1 | 37 | 2.58 | 89.6 | 14.8 | 99 | 106 | -34 | -66 | 2.33 | > 100 | 23.3 | 92 | 105 | 91 | 93 | 103 | 60 | 77 | 1.28 | > 100 | GI50 [19]: 4.9 µM; TGI [19]: > 100 µM; CC50 ([19]; read-out: LC50 (the source's name)): > 100 µM; CC50 [20]: 3.32 µM; growth at 100 µM [21]: -46%; growth at 100 µM [22]: -11%; Activity [23]: 92%; Activity [24]: 89%; Activity [25]: 84%; Activity [26]: 35%; Activity [27]: 2%; Activity [28]: 91%; Activity [29]: 75%; Activity [30]: 1%; Activity [31]: -96%; Activity [32]: 91%; TGI [17]: 26.7 µM; growth at 1 µM [18]: 57% |

Source: ChEMBL document CHEMBL2146441, “2,6-Disubstituted imidazo[2,1-b][1,3,4]thiadiazoles: search for anticancer agents” (2012)
